# Screening data from PubChem.
# The entries come from a sample that favours hits as a whole.
# Ecoli WT expand = blocks growth of wild type E. coli BW25113; 98,000 tested, 0.15% active; OD600 absorbance; AID 710; growth inhibition, % at 100 µM;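 active = growth inhibition above about 50% at one test dose, limit read from the data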;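 note: growth measured after 20 h incubation at 37 °C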
# Ecoli tolC = growth inhibitors of E. coli BW25113 tolC mutant. OD615. growth inhibition, % at 10 µM (by protocol). 65,000 tested, 2.2% active. AID 573;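 active = growth inhibition at or above a cutoff equal to the mean over every tested compound plus 3 SD, cut at about 60% in these data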;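 note: growth measured after 20 h incubation at 37 °C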
#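 test system = E. coli BW25113 ΔtolC::kan bacteria | medium = LB with kanamycin 50 µg/mL | signal = OD at 615 nm | schedule = 37 °C, 20 h exposure | evaluation = % inhibition of E. coli growth | compound dosing = one dose of 10 µM final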
# Cdc25B inh = inhibitors of human Cdc25B phosphatase | 65,000 tested, 0.1% active | AID 368 | recombinant Cdc25B, OMFP fluorescence Ex485/Em525 | P30305 | inhibition, %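 (compounds tested at 10 µM final in the well)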; in the data active = inhibition above about 50%
# HePTP inhibitor = blocks human HePTP tyrosine phosphatase; P35236; recombinant HePTP phosphatase activity, OD absorbance; inhibition, % at 20 µM; 110,000 tested, 0.64% active; AID 521; in the data active = inhibition above about 50%;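 note: plate controls were vehicle for no effect and reference inhibitor for full effect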
# MMP-13 inhibitor = blocks human MMP13 activity | P45452 | MMP-13 fTHP FRET cleavage, Mca fluorescence | inhibition, % at 4 µM | 65,000 tested, 0.07% active;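 active = inhibition above the mean of compound-free control plate wells plus 3 SD, cut at about 14% in these data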;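 note: 0% = DMSO wells and 100% = wells with reference MMP-13 inhibitor after basal subtraction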
# MKP-1 inh = blocks human MKP-1 phosphatase activity | recombinant MKP-1, OMFP hydrolysis fluorescence | 65,000 tested, 0.15% active | inhibition, %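 (compounds tested at a single concentration somewhere between 10 and 100 µM)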;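 active = inhibition above about 50%, limit read from the data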;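 note: 0% = DMSO max control wells and 100% = wells with enzyme stopped by NaOH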
# Target sequence (P28562 whole entry, looked up): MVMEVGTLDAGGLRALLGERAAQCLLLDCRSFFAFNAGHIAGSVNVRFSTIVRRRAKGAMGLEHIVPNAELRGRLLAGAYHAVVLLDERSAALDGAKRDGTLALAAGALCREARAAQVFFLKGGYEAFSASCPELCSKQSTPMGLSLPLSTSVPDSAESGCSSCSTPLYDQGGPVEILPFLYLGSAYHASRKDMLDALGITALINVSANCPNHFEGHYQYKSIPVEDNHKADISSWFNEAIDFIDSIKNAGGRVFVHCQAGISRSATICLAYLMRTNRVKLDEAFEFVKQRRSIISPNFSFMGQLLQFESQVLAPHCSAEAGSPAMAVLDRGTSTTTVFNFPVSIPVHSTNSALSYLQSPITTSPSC
# * marks the source's active call; other numbers are inactive results; i = inactive; · = no result given.
SMILES,Ecoli WT expand,Ecoli tolC,Cdc25B inh,HePTP inhibitor,MMP-13 inhibitor,MKP-1 inh
O=C(Nc1nnc(-c2ccccc2)o1)c1nc2ccccc2s1,·,73*,11,6,-1,18
CCc1ccccc1NC(=O)C1(c2ccccc2)CC1(Cl)Cl (centres undefined),·,·,·,-20,·,·
COc1ccc(N(CC(=O)Nc2ccc(I)cc2)S(C)(=O)=O)c(OC)c1,·,·,·,-8,·,·
CCCCCCCCCCn1c2c(c(=N)c3c1CCC3)CCC2,100*,·,·,·,·,·
COC(=O)c1c(NC(=O)CCc2ccc(C)o2)sc(C)c1C,1,61*,-15,12,1,-1
Cc1ccc2c(c1)c1c(n2CC(O)Cn2c(C)nc3ccccc32)C(=O)CCC1 (centres undefined),0,38,-5,-5,-53,33
O=C(Nc1nc2ccc3ccccc3c2s1)c1ccc(C(=O)c2ccccc2)cc1,·,·,·,104*,·,·
COc1ccc(-c2cc(C(=O)N3CC4(C)CC3CC(C)(C)C4)no2)cc1 (centres undefined),-4,65*,6,8,1,-3
CC(C)c1nc(N2CCOCC2)c(C#N)c2c1CCCC2,-2,65*,-2,-2,-24,-6
O=C1NC(=O)N(c2ccccc2)C(=O)/C1=C\c1ccc(-c2cccc(C(=O)O)c2)o1,·,·,·,16,·,·
COc1cccc(-c2noc(-c3cccnc3)n2)c1,2,25,-2,5,1,2
COc1nc(OC/C(N)=N/O)nc(N2CCOCC2)n1,6,-18,66*,8,-1,-11
O=C(Cc1csc(-c2ccccc2)n1)Nc1ccc(Br)cc1,·,·,·,9,·,·
CC(=O)Nc1ccc2c(c1)C1C=CCC1C(C(=O)O)N2 (centres undefined),·,·,·,80*,·,·
CCOC(=O)c1c(NC(=O)/C=C/c2ccccc2)sc(C(C)=O)c1C,·,·,·,-4,·,·
CC(=O)Nc1c(C)ccc2c1C(C)CC21CCCC1 (centres undefined),·,·,·,104*,·,·
CC(C(=O)NN)C1=NC(C)(C)Cc2ccccc21 (centres undefined),·,·,·,54*,·,·
CC1CCCCN1C(=O)c1cc(-c2ccc(Cl)c(Cl)c2)on1 (centres undefined),-5,57,-13,5,3,34
O=c1nc(/C=C/c2cccc3ccccc23)cc(C(F)(F)F)[nH]1,·,·,·,0,·,·
O=C(NC(NC(=S)Nc1ccc(Br)cc1)C(Cl)(Cl)Cl)c1ccccc1F (centres undefined),·,·,·,103*,·,·
N#C/C(C(N)=O)=c1/ccc2c(c1)N1C3=C(CCCC3)CC3CCCCC31N=2 (centres undefined),-29,18,-3,0,0,32
CCn1c(C(=O)N2CCCC(C(=O)O)C2)cc2sccc21 (centres undefined),·,-14,-9,-2,0,11
O=C1OC(/C=C/c2ccccc2)=NC/1=C/c1ccc(-c2ccc3c(c2)C(=O)NC3=O)o1,·,·,·,71*,·,·
CCOC(=O)c1cc(C)n(S(=O)(=O)c2ccc(C)cc2)c1C,13,66*,2,7,0,2
Cc1ccccc1Cn1c(-c2nonc2N)nc2ccccc21,·,·,·,4,·,·
SMILES,Ecoli WT expand,Ecoli tolC,Cdc25B inh,HePTP inhibitor,MMP-13 inhibitor,MKP-1 inh
CC1=NN(c2cccc(C(=O)O)c2)C(=O)/C1=C\c1ccc(-c2ccc(Cl)c(C(=O)O)c2)o1,·,·,·,101*,·,·
N#C/C(=C\c1ccc[nH]1)Sc1nc2ccccc2s1,12,100*,-5,8,0,5
Cc1ccc2[nH]c(=O)c(C(c3nnnn3C3CCCC3)N(Cc3cccnc3)Cc3ccco3)cc2c1 (centres undefined),-12,63*,-1,3,-7,5
O=C1/C(=C\c2cc([N+](=O)[O-])cc(Br)c2O)SC(=S)N1c1cccc(Cl)c1,·,·,·,101*,·,·
CC(Oc1ccccc1)C(=O)Nc1ccccc1C(=O)O (centres undefined),·,·,·,3,·,·
COc1ccc(-c2nnc(NC(=O)c3cc(Cl)ccc3Cl)o2)cc1,1,98*,13,-7,6,14
O=C(NC(=O)c1ccc2ccccc2n1)NC(c1ccccc1)c1ccccc1,·,·,·,-3,·,·
COc1cc(Br)c(/C=C2/C(=O)N(c3ccc(C)cc3)N=C2C)cc1OC,·,·,·,-1,·,·
Oc1cccc2ccc(Nc3ccccn3)nc12,100*,2,5,5,5,5
CCSc1oc(-c2ccccc2)nc1S(=O)(=O)c1ccccc1,-1,69*,-2,-7,6,-9
Cc1ccnc(NC(=O)CCCOc2ccc(Cl)cc2Cl)c1,·,·,·,2,·,·
CCCCN1C(=O)C2ON(c3ccccc3C)C(c3ccco3)C2C1=O (centres undefined),-15,61*,-11,7,4,7
Cc1ccc2cc(C(c3nnnn3C3CCCC3)N(Cc3cccnc3)Cc3ccco3)c(=O)[nH]c2c1 (centres undefined),-16,65*,-5,11,-1,23
Cc1cc(S(=O)(=O)N2CCN(c3ccccc3C)CC2)ccc1F,-14,64*,-9,17,0,-5
COc1ccc(OC)c(/C=C2\C(=O)N(c3ccc(S(N)(=O)=O)cc3)N=C2C)c1,·,·,·,68*,·,·
CCCOc1ccc(/C=C/C(=O)c2cccs2)cc1OCC,·,·,·,-14,·,·
CC1CCc2sc3nc(NCc4ccco4)n4ncnc4c3c2C1 (centres undefined),-4,36,1,-2,-1,35
CC(C)C(NC(=O)c1ccc(CN(c2ccccc2)S(C)(=O)=O)cc1)C(C)C,·,·,·,-9,·,·
COC(=O)C1=CN(Cc2cccs2)C=C(C(=O)OC)C1c1ccc(C(F)(F)F)cc1,·,·,·,-2,·,·
CCOC(=O)c1c(C)oc2ccc(NS(=O)(=O)c3ccc4c5c(cccc35)C(=O)N4)cc12,0,68*,1,13,3,30
CC(=O)Nc1cccc(NC(=O)CSc2ncc(-c3ccc(Cl)cc3)n2Cc2ccco2)c1,-8,94*,-7,5,-2,38
N#Cc1nc(COc2ccc(Cl)cc2)oc1NCc1ccc2c(c1)OCO2,-7,23,3,-14,5,7
O=C(c1ccc(F)cc1)c1ccc2c(c1)CCCO2,·,·,·,2,·,·
Cc1nn(Cc2ccccc2)c(C)c1NC(=O)CSc1nc2sc3c(c2c(=O)n1C)CCC3,·,4,-6,2,-1,50*
OC(COc1ccc2ccccc2c1Br)Cn1ccnc1 (centres undefined),47,99*,-16,2,5,7
SMILES,Ecoli WT expand,Ecoli tolC,Cdc25B inh,HePTP inhibitor,MMP-13 inhibitor,MKP-1 inh
CC(C)(C)c1ccc(CSc2nc3ccccc3c(=O)[nH]2)cc1,·,·,·,69*,·,·
O=C(NCc1ccc2c(c1)OCO2)c1ccc(-c2ccc(Cl)cc2)o1,-21,79*,10,-8,0,21
Cn1c(/C(C#N)=C/C2CC=CCC2)nc2ccccc21 (centres undefined),-2,3,-12,2,0,11
CSc1nc(C)c(C(C)=O)cc1C#N,·,·,·,13,·,·
CSc1oc(-c2ccccc2)nc1S(=O)(=O)c1ccc(C)cc1,-19,38,-14,2,-4,2
O=C(N1CCN(c2ccccn2)CC1)N1c2ccccc2Sc2ccccc21,-2,62*,-13,4,2,-15
CNc1ccc2c(O)cc(S(=O)(=O)O)cc2c1,·,·,·,54*,·,·
O=C1NN(c2ccc(F)cc2)C(=O)/C1=C\c1ccc(-c2cccc(C(=O)O)c2)o1,·,·,·,102*,·,·
Cc1noc(C)c1C(=O)N1CCN(Cc2ccc3c(c2)OCO3)CC1,-5,-7,-6,6,3,8
